Measurements collected from several papers.
Lines come from different studies, so protocols differ.
Target: Dual specificity protein kinase CLK1 (CLK1, Homo sapiens, UniProt P49759)
Method: competition with immobilised ligand

The remaining binding of `CCN1CCN(Cc2ccc(C(=O)Nc3ccc(C)c(Oc4ccc5c(c4)CC(=O)N5)c3)cc2C(F)(F)F)CC1` is reported as 100% (binding; 1 µM).
`O=C(NCCCN1CCOCC1)c1ccc(Nc2nccc(-c3cc4ccccc4s3)n2)cc1` gave a remaining binding of 12% (binding; 1 µM).
For `C[C@@H](c1ccc(-n2cnc3c(N)ncnc32)cc1)N1CCc2nn(C)c(Cc3ccccc3)c2C1=O`, the remaining binding was 67% (binding; 0.1 µM).
With `COc1cnc(Nc2cccc(S(N)(=O)=O)c2)nc1N1CCN(c2ccccc2)C(=O)C1` the remaining binding was 100% (binding; 1 µM).
The remaining binding of `CS(=O)(=O)N1CCCC(NC(=O)[C@H](CCC2CCCCC2)NC(=O)c2ccc(CNc3ncnc4c3nnn4-c3ccccc3)cc2)C1` (some centres unmarked) is reported as 87% (cell-free assay; 0.1 µM).
The remaining binding of `COc1ncc2cc3ccccc3nc2c1C#N` is reported as 98% (cell-free assay; 5 µM).
For `O=S(=O)(NC1CCC(c2cc(F)ccc2F)(S(=O)(=O)c2ccc(Cl)cc2)CC1)C(F)(F)F` (centres unmarked), the remaining binding was 78% (cell-free assay; 1 µM).
For `O=C(NCC1CCOCC1)c1n[nH]cc1NC(=O)c1c(F)cccc1F`, the remaining binding was 30% (binding; 1 µM).
For `C[C@H](c1ccnc(Nc2nc3ccc(-c4cc(N(C)C)ncn4)cc3[nH]2)c1)N1CCN(C(=O)CC(F)(F)F)CC1`, the remaining binding was 90% (cell-free assay; 0.1 µM).
`O=C(c1ccc(Nc2ncc(Cl)c(-c3cc4ccccc4s3)n2)cc1)N1CCC(N2CCCC2)CC1` has a remaining binding of 3% (binding; 1 µM).
The remaining binding of `Cc1c(C(=O)O)cc(-c2ccc(C3CCNCC3)cc2)c2ccc(-c3ccc(C(F)(F)F)cc3)cc12` is reported as 100% (binding; 1 µM).
`O=C(c1ccc(Nc2nccc(-c3cc4ccccc4s3)n2)cc1)N1CCC(N2CCCC2)CC1` has a remaining binding of 13% (binding; 1 µM).
`COc1cnc(Nc2cccc(S(N)(=O)=O)c2)nc1N1CCN(c2ccccc2)CC1` gave a remaining binding of 96% (binding; 1 µM).
`c1cncc(-c2cccc(Nc3nccc(NC4CCCCC4)n3)c2)c1` gave a remaining binding of 1.1% (binding; 10 µM).
